Measurements pooled from the literature.
≈ marks a conversion by molar mass, not a printed value.

COc1cc(C2=CCCCc3c2ccc(OC)c3OCc2cnc([N+](=O)[O-])n2C)cc(OC)c1OC
IC50 (tubulin polymerisation, inhibitor; 20 min): > 20000 nM

Cc1n[nH]c2ccc3nc(-c4ccc(C(=O)NCCN(C)C)cc4)c4c(c3c12)CCCCC4
GI50 (HCC827; cell growth or viability; 72 h): 7120 nM

Cc1nc(Nc2ncc(C(=O)Nc3c(C)cccc3Cl)s2)cc(N2CC[C@H](O)C2)n1
inhibition (OCI-LY19; cell growth or viability, ATP luminescence; 10 µM, 72 h): 9%

CCCn1cnc2ccc(-c3ccc(NC(=O)c4ccccc4)nc3)cc2c1=O
IC50 (HCC827; cell growth or viability, CCK-8; 72 h): 100 nM

COc1cc(C2=CCCCc3c2ccc(OC)c3OC(C)c2ccc([N+](=O)[O-])s2)cc(OC)c1OC (centres unmarked)
IC50 (tubulin polymerisation, inhibitor; 20 min): > 20000 nM

CN(C)CCNC(=O)c1ccc(-c2nc3ccc4[nH]ncc4c3c3c2CCCC3)c(F)c1
GI50 (HCC827; cell growth or viability; 72 h): 1010 nM

CCCCC(=O)Nc1ccc(-c2ccc3ncn(CCC(C)C)c(=O)c3c2)cn1
IC50 (HCC827; cell growth or viability, CCK-8; 72 h): 550 nM

COc1ccc(NC(=O)c2ccc(COC(Cn3ccnc3)c3ccc(Cl)cc3Cl)cc2)cc1 (centres unmarked)
MIC80 (Nakaseomyces glabratus; microbial growth, broth dilution): 0.125 µg/mL (≈ 0.252 µM)

COc1cc(C2=CCCc3c2ccc(OC)c3OCc2ccc([N+](=O)[O-])s2)cc(OC)c1OC
IC50 (tubulin polymerisation, inhibitor; 20 min): > 20000 nM

CCc1nc(C(N)=O)c(Nc2ccc(N3CCC(N4CCN(C)CC4)CC3)c(OC)c2)nc1NC1CCOCC1
GI50 (HCC827; cell growth or viability; 72 h): 283 nM

CCCCC(=O)Nc1ccc(-c2ccc3ncn(CC4CC4)c(=O)c3c2)cn1
IC50 (HCC827; cell growth or viability, CCK-8; 72 h): 56 nM

Clc1ccc(COC(Cn2ccnc2)c2ccc(Cl)cc2Cl)c(Cl)c1 (centres unmarked)
MIC80 (Nakaseomyces glabratus; microbial growth, broth dilution): 0.125 µg/mL (≈ 0.3 µM)

Cc1cccc(NC(=O)Nc2ccc(-c3ccc4ncn(Cc5ccccc5)c(=O)c4c3)cn2)c1
IC50 (HCC827; cell growth or viability, CCK-8; 72 h): 7310 nM

OC(Cn1cncn1)(Cn1cncn1)c1ccc(F)cc1F
MIC80 (Nakaseomyces glabratus; microbial growth, broth dilution): 8 µg/mL (≈ 26.1 µM)

CCCCn1cnc2ccc(-c3ccc(NC(=O)Nc4ccc(C(F)(F)F)cc4)nc3)cc2c1=O
IC50 (HCC827; cell growth or viability, CCK-8; 72 h): > 10000 nM

COc1cc(C2=CCCc3c2ccc(OC)c3OC(C)c2ccc([N+](=O)[O-])s2)cc(OC)c1OC (centres unmarked)
IC50 (tubulin polymerisation, inhibitor; 20 min): > 20000 nM

O=C(Nc1ccc(F)cc1)c1ccc(COC(Cn2ccnc2)c2ccc(Cl)cc2Cl)cc1 (centres unmarked)
MIC80 (Nakaseomyces glabratus; microbial growth, broth dilution): 0.25 µg/mL (≈ 0.516 µM)
